Experimental data as given in ChEMBL document CHEMBL4402547, “Synthesis and Pharmacological Characterization of Conformationally Restricted Retigabine Analogues as Novel Neuronal Kv7 Channel Activators” (J Med Chem, 2020).
The source made the active and inactive calls. The calls are words filed in the database; no cut-off is given here.

Tests used:
[1] = biological target: T1, Potassium voltage-gated channel subfamily KQT member 2 (Homo sapiens, UniProt O43526); assay: Potency index, ratio of EC50 for RET to EC50 for test compound for activation of human Kv7.2 expressed in CHO cells; assay type: cell-based
[2] = biological target: T1, Potassium voltage-gated channel subfamily KQT member 2; assay: Activation of human Kv7.2 expressed in CHO cells assessed as leftward shift in half-activation voltage at 0.03 uM in constant voltage pulse by whole cell patch clamp electrophysiology assay; assay type: cell-based
How it was run: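 CHO cells transiently expressing human Kv7.2, whole-cell patch clamp at 20–22°C, pH 7.4 bath. Currents activated by constant voltage pulses before and after 0.03 μM drug. Normalized conductance/voltage curves fitted to a double Boltzmann function to obtain half-activation voltage (V1/2).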

[3] = Photostability of compound in pH 7.4 buffer assessed as retention time of metabolite incubated for 6 hrs under visible light irradiation by HPLC/MS analysis
[4] = Photostability of compound in pH 7.4 buffer assessed as formation of 4-fluorobenzaldehyde incubated for 6 hrs under visible light irradiation by HPLC analysis
[5] = biological target: T1, Potassium voltage-gated channel subfamily KQT member 2; assay: Activation of human Kv7.2 expressed in CHO cells assessed as increase in current amplitude with fast ON kinetics measured at holding potential of -40 mV by whole cell patch clamp electrophysiology assay; assay type: cell-based
How it was run: (§1)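 Human Kv7.2 transiently expressed in CHO cells, whole-cell patch clamp at 20–22°C, pH 7.4 HEPES-buffered extracellular solution under constant perfusion. Cells held at -80 mV; 3-s ramps -80 to +20 mV with and without compound; current at -40 mV taken as drug/control amplitude ratio, followed over time during application and wash-out; mean ± SEM of ≥3 cells from ≥2 transfections.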

[6] = Photostability of compound in pH 7.4 buffer assessed as metabolite with phenazinium-dimer formation incubated for 6 hrs under visible light irradiation by HPLC/MS/MS analysis
[7] = Photostability of compound in pH 7.4 buffer assessed as compound degradation at 100 ug/ml incubated for 6 hrs under artificial daylight D65 lamp-irradiation by HPLC analysis relative to control
How it was run: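 Compound from DMSO stock diluted in pH 7.4 buffer to final 1 mM, 10 μM or 1 μM in 1 cm quartz cells, held at 37°C under UV lamp (365 and 264 nm) or artificial daylight D65 lamp; dark controls in foil at 37°C. Aliquots taken at set intervals; loss of parent by HPLC (C18, TFA water/acetonitrile gradient, 254 nm).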

[8] = biological target: T1, Potassium voltage-gated channel subfamily KQT member 2; assay: Activation of human Kv7.2 expressed in CHO cells assessed as current amplitude at 10 uM measured after 10 secs upon drug wash-out at holding potential of -40 mV by whole cell patch clamp electrophysiology assay; assay type: cell-based; how it was run: as §1
[9] = Photostability of compound in pH 7.4 buffer assessed as formation of 4-fluorobenzaldehyde incubated for 6 hrs under visible light irradiation by GCMS analysis
[10] = biological target: T2, Potassium voltage-gated channel subfamily KQT member 4 (Homo sapiens, UniProt P56696); assay: Activation of human Kv7.4 expressed in CHO cells assessed as increase in channel current amplitude by whole cell patch clamp electrophysiology assay; assay type: cell-based
T2 sequence (P56696 whole entry): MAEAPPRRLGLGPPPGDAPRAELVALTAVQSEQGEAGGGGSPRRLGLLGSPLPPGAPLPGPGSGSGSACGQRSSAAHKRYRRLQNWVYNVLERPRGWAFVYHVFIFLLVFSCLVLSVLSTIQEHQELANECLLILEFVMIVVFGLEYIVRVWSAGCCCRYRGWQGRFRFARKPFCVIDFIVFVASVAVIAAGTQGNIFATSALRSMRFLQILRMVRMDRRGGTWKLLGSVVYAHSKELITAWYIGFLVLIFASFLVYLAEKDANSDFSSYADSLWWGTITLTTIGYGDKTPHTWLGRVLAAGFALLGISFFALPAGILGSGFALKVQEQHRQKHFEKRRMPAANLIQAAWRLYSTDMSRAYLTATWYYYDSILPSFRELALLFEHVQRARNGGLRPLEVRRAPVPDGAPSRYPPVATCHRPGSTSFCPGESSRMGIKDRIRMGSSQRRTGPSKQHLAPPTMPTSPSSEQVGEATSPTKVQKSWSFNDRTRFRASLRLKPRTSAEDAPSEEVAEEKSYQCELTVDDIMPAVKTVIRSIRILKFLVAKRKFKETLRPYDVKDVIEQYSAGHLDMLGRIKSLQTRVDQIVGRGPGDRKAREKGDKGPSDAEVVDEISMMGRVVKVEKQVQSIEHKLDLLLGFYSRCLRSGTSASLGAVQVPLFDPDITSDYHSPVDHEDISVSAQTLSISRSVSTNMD

T1 sequence (O43526 whole entry): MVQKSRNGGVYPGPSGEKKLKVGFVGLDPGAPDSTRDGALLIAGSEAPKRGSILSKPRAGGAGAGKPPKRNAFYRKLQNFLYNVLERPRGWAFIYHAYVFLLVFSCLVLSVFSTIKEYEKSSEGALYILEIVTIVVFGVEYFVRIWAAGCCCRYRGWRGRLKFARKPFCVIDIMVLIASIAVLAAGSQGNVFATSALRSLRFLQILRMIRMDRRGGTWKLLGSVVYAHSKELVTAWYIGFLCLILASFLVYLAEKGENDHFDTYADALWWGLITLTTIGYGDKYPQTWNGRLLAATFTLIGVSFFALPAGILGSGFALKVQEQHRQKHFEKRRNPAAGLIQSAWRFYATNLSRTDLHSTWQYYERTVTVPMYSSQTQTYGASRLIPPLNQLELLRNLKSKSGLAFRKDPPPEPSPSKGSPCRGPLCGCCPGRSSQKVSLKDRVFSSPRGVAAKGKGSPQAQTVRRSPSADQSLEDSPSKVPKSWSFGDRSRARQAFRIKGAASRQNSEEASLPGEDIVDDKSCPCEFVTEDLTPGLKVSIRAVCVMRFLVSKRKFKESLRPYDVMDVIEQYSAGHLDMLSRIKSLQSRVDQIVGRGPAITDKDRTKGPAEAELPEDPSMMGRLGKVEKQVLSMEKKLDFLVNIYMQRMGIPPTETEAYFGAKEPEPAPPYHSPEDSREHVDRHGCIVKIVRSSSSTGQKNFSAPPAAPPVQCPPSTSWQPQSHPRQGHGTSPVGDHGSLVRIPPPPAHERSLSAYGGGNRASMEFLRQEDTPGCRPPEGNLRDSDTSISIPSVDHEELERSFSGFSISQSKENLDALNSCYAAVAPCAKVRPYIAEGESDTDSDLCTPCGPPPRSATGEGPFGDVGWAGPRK

**Q.** Which Ratio EC50 [1] does the source give for `CCCCCCC(=O)Nc1ccc2c(ccn2Cc2ccc(C(F)(F)F)cc2)c1` here?
**A.** 12

**Q.** And the V1/2 [2]?
**A.** 18 mV

**Q.** With `CCOC(=O)Nc1ccc(NCc2ccc(F)cc2)cc1N` [EZOGABINE] as the compound, how does the Retention time [3] read?
**A.** 5.98 min

**Q.** And the Drug metabolism [4]?
**A.** Metabolite detected

**Q.** What about the Activity [5] of the same compound?
**A.** Dose-dependent effect

**Q.** And the Drug metabolism [6]?
**A.** Metabolite detected

**Q.** What about the Drug degradation [7] of the same compound?
**A.** 47.3%

**Q.** And the Activity [8]?
**A.** inactive

**Q.** What about the Drug metabolism [9] of the same compound?
**A.** Metabolite detected

**Q.** Which EC50 [10] does the source give for `CC(C)(C)CC(=O)Nc1ccc2c(ccn2Cc2ccc(C(F)(F)F)cc2)c1` here?
**A.** 80 nM
